Yeast lifespan up – extends the lifespan of yeast. inhibition of the nicotinamide effect, % at 10 µM. AID 775. S. cerevisiae growth with nicotinamide, OD615; deaD strain in restrictive glucose medium. hit rate 0.68% among 130,000;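 active means inhibition above a set limit, placed 3 SD over the median of all compounds, cut at about 26% in these data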;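 further: 0% = nicotinamide-treated wells and 100% = cells grown without nicotinamide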
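assay system = DeaD-strain S. cerevisiae | measured by = absorbance at 615 nm | probe or stimulus = nicotinamide 1.5 mM | buffer or medium = CSMM-D glucose medium, restrictive | times = 48 h at 30 °C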
Measles CPE – protection of cells from measles virus; AID 841; hit rate 1.5% among 140,000; protection (pct of control), % at 4 µM; Measles virus-infected cells, CPE protection, absorbance; in the data active means protection mostly above about 24%, no sharp cut-off; inactive means mostly below about 26%
RAM network inh – yeast RAM network inhibition. S. cerevisiae dse1pr::URA3 reporter, 5-FOA growth OD615, 2 d; analog-sensitive cbk1-as2 kinase mutant strain. inhibition, % at 50 µM. hit rate 1.8% among 190,000;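 active means inhibition above a set limit, 3 SD over mean compound inhibition, cut at about 8.4% in these data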;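 further: 0% = DMSO-only wells with no growth and 100% = 10 µM 1-NA-PP1 full growth; inhibition rescues growth on 5-FOA so higher OD means more RAM inhibition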
BB579 growth dn – chemicals that inhibit yeast BB579 growth in restrictive medium (lifespan-shortening candidates); S. cerevisiae BB579 growth, OD615, 48 h; inhibition, % at 10 µM; hit rate 0.51% among 140,000;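 active means inhibition above a set limit, 3 SD over the mean compound inhibition, cut at about 44% in these data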
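Test system: Saccharomyces cerevisiae DeaD strain BB579, replicative lifespan model yeast | Buffer or medium: Restrictive CSMM-D medium | Doses: One dose, 10 µM compound with 0.25% DMSO | Incubation: 48 h exposure, 30 °C | Detection: Culture absorbance at 615 nm | Control set: Amphotericin B at 10 µg/mL as positive control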
The depositor's hits bear a star; x = no result shown. Sampled rows, rich in hits. Any-hit rate of the full collection: about 3.8%.

SMILES	Yeast lifespan up	Measles CPE	RAM network inh	BB579 growth dn
CC(=NCCc1c(C)[nH]c2ccc(OC(F)(F)F)cc12)C1=C(O)CC(c2ccccc2)CC1=O (stereo not drawn)	x	x	5.0	x
S=C(NCc1ccco1)N1CCC(c2nc3ccccc3o2)CC1	x	x	2.1	x
Cc1cccc(NC(=S)NCc2ccco2)c1C	-4.4	11.4	0.5	3.0
CCOC(=O)c1cc(CC)sc1/N=C/c1c(O)ccc2ccccc12	32.3*	6.1	3.4	-6.1
CCCCC(=O)NNC(=S)NC(=O)CCC	x	11.6	-1.4	77.9*
CCOC(=O)N1CCN(Cc2cc(Cl)c3cccnc3c2O)CC1	x	x	-0.1	x
Cc1cccc(NC(=O)N2CCC(NC(=O)c3ccccc3C)CC2)c1	-2.7	9.6	9.6*	0.5
N#Cc1nc(COc2ccccc2)oc1N1CCC(Cc2ccccc2)CC1	5.5	3.0	10.8*	-62.0
COC(=O)c1ccc(C(NC(=O)c2cccnc2)NC(=O)c2cccnc2)cc1	x	x	1.3	x
COc1cccc(-c2nc(-c3ccc4c(c3)-c3ccccc3S4(=O)=O)c(-c3ccccc3)[nH]2)c1OC	x	29.7	9.2*	-8.6
CN1CCN(c2nc3c(c(=O)[nH]c(=O)n3C)n2CC(N)=O)CC1	-3.7	28.6*	-0.1	-18.0
O=C(c1ccc(N2C(=O)C3C4c5ccccc5C(c5ccccc54)C3C2=O)cc1)N1CCOCC1 (stereo not drawn)	-1.3	13.3	0.8	-19.9
CCOC(=O)c1ccc(NC(=S)N(CCCN2CCCCCC2)Cc2ccco2)cc1	6.3	49.0*	2.8	-42.8
COc1cccc2c(=O)c3c(cnn3C)n(C)c12	-20.1	8.7	-0.8	73.9*
COc1cccc(C(=O)N=c2sc3cc(S(C)(=O)=O)ccc3n2C)c1	x	x	-0.6	x
CCn1c(SCC(=O)Nc2oc(-c3ccccc3)c(-c3ccccc3)c2C#N)nnc1-c1ccco1	-13.5	5.9	8.8*	-26.3
COc1ccc(NC(=O)c2c3c(nc4ccccc24)CCC3)cc1S(=O)(=O)N1CCOCC1	-1.5	3.7	1.4	-36.8
COc1ccc(-c2cc(C(F)(F)F)nc(SCc3cccc(C(=O)O)c3)n2)cc1	-8.7	6.6	3.8	-34.1
O=Cc1cc([N+](=O)[O-])ccc1N1CCOCC1	5.6	33.1*	0.4	-2.0
Cc1ccccc1OCC(=O)Nc1sc(C(=O)Nc2cccc(C)c2C)c(C)c1C#N	-10.2	102.5*	3.0	-32.9
O=C(O)CCC(=O)Nc1ccccc1Oc1ccccc1	x	x	-0.6	x
COc1ccc(CSc2nc(C)cc(C)c2S(C)(=O)=O)cc1	x	x	2.3	x
CCN(CC)CCN1C(=O)c2oc3ccccc3c(=O)c2C1c1ccccc1 (stereo not drawn)	-9.7	2.8	1.7	6.9
O=C1C=C(NCc2ccco2)CCC1	-20.8	14.5	-0.4	-32.4
Cc1ccccc1NC(=O)CSc1nc(COc2ccccc2)nc2ccccc12	-10.2	6.5	9.7*	6.1
SMILES	Yeast lifespan up	Measles CPE	RAM network inh	BB579 growth dn
COCCn1c(-c2cccc([N+](=O)[O-])c2)nc2c1c(=O)[nH]c(=O)n2Cc1ccccc1	3.0	27.2*	0.9	-28.4
O=S(=O)(c1ccccc1)N(Cc1nc(-c2ccccc2)no1)C1CCCCC1	-4.0	x	9.2*	-53.6
CCC(CC)c1nnc(NC(=O)CCNC(=O)c2ccccc2Cl)s1	x	x	-0.7	x
COc1ccc(COc2cc(-c3cccc(OC)c3)nc3ccc(NC(=O)c4ccc(OC)cc4)cc23)cc1	1.4	27.1	5.8	-47.0
COc1ccc(C=O)cc1CSc1nnc(COc2cccc3cccnc23)o1	x	15.8	2.7	-38.4
COc1cc(NC(=O)c2ccc(NS(=O)(=O)c3c(C)noc3C)cc2)cc(OC)c1	-2.5	1.0	11.2*	-39.0
COC(=O)CC1C(=O)NCCN1C(=O)CSc1nc2ccccc2s1 (stereo not drawn)	x	x	0.5	x
CCOC(=O)Cc1c(C)nc2cc(C)nn2c1C	x	2.5	0.6	-17.2
CC(=O)c1c(O)cc(=O)n(-c2ccccc2)c1-c1ccc(Cl)cc1	3.8	4.8	3.9	-12.8
Cc1csc(NC(=O)c2ccc3c(=O)n4c(nc3c2)CCCCC4)n1	4.1	7.7	-0.7	-18.7
Cc1ccc(N/N=C/c2c(O)cc(C)oc2=O)cc1	-30.8	17.6	0.1	96.3*
O=C(CC(c1ccccc1)c1cc(Br)ccc1O)N1CCCC1 (stereo not drawn)	x	x	0.5	x
NS(=O)(=O)c1cccc(NC(=S)NC(=O)C23CC4CC(CC(C4)C2)C3)c1	-2.5	44.3*	4.6	-39.0
COC(=O)CSc1nc2ccccc2o1	-25.9	42.8*	0.7	-26.0
COc1cccc(C(=O)Nc2cnc(NC(=O)c3ccco3)cc2C)c1	-7.4	9.0	1.5	-20.4
Cc1cc(C)nc(SCc2ccc(F)cc2)n1	x	x	-0.6	x
CCOC(=O)N1CCN(CC(O)COc2ccccc2C(C)CC)CC1 (stereo not drawn)	1.8	4.2	0.3	-41.5
COc1ccc(NC(=O)c2cc3nc(-c4ccccc4)cc(-c4ccccc4)n3n2)c(OC)c1	-0.1	3.4	3.9	-41.0
Cc1cc(NS(=O)(=O)c2ccc(NC(=O)c3cc4c(=O)n5ccccc5nc4s3)cc2)nc(C)n1	x	x	9.0*	x
CCSc1nc2ccccc2n1S(=O)(=O)c1ccccc1	-10.9	14.3	0.6	46.5*
CC1CCN(C(=O)Cn2cc(C#N)c3ccccc32)CC1	x	19.2	0.9	-11.6
O=S(=O)(Nc1nc2ccccc2nc1Cl)c1ccc2ccccc2c1	41.4*	4.7	6.2	-30.6
O=C(Nc1cccc(S(=O)(=O)Nc2ccccc2F)c1)c1ccc2ccccc2n1	x	x	5.0	x
O=C(CNC(=S)N(Cc1ccccc1)Cc1cccnc1)NC1CCCC1	0.3	28.2*	0.4	-2.1
Cc1cccc(OCCCCc2c(C)n[nH]c2C)c1C	-19.3	4.5	-0.3	69.1*
SMILES	Yeast lifespan up	Measles CPE	RAM network inh	BB579 growth dn
O=C(CN1CCCCCC1)Nc1ccc(Oc2ccccc2)cc1	x	x	3.4	x
CC(C)(C)N/N=C/c1c(O)n(-c2ccc(Cl)cn2)c(=O)c2ccccc12	18.3	14.4	8.5*	-34.4
COc1ccc(-c2cn3cccnc3n2)cc1F	-8.6	29.4*	5.8	-13.4
COc1cccc(OCCCCCCN2CCOCC2)c1	-5.7	23.9	1.2	-19.3
Cc1c(Cl)c([N+](=O)[O-])nn1CCCC(=O)Nc1c(C)n(C)n(-c2ccccc2)c1=O	x	x	1.4	x
CCn1c(CNC(=O)COc2ccc(C(C)C)cc2)nnc1SCC(=O)Nc1ccc(F)cc1	-4.6	0.8	10.0*	-13.9
CCCCCCOC(=O)Sc1nc2ccccc2o1	-26.3	9.0	-1.4	81.0*
